Activity calls are given as the source filed them. The calls are words filed in the database; no cut-off is given here.
Assays:
[1] = target: Growth hormone secretagogue receptor type 1 (Homo sapiens) (UniProt Q92847); experiment: Antagonist activity at human GHS-R at 10 uM by ELISA; conditions: in the assay text read “by calcium flux assay” for “by ELISA”
How it was run: (§1)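 GPCR profiling panel of cell-based functional assays covering 165 GPCRs; agonist mode tested at 12.5 μM and antagonist mode at 10 μM, in duplicate.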

[2] = Stability of compound in DMSO assessed as formation of N-[4-(Ethylamino)phenyl]-5-methyl-3-phenylisoxazole-4-carboxamide at 3 to 5 uM at room temperature measured after 6 months by HPLC/MS method; type: physicochemical; conditions: 4383 h
[3] = target: T1, GATA4/NKX2-5 (Rattus norvegicus) (UniProt P46152+O35767); experiment: Inhibition of GATA4/NKX2-5 interaction in neonatal rat ventricular cardiomyocyte hypertrophy model assessed as decrease in mechanical stretching-induced cell surface area at 10 uM after 48 hrs by alpha-actinin/phalloidin/DAPI staining-based fluorescence microscopic method
How it was run: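 Neonatal rat ventricular myocytes seeded at 10^6/well on collagen I flexible plates, cultured 48 h, then given 10 μM in serum-free medium under equibiaxial cyclic stretch (0.5 Hz, 10–20%) 48 h; nonstretched controls. Fixed, stained α-actinin/phalloidin/DAPI; α-actinin+ cell area (>200 cells/specimen) normalized to untreated nonstretched; three experiments, mean ± SEM.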

[4] = target: Parathyroid hormone 2 receptor (Homo sapiens) (UniProt P49190); experiment: Antagonist activity at human PTH2 receptor expressed in rat Chem-1 cells assessed as inhibition of TIP-39 induced calcium flux at 10 uM by fluorescence assay; type: functional, cell-based; how it was run: as §1
Sequence of Parathyroid hormone 2 receptor (Homo sapiens) (P49190 whole entry): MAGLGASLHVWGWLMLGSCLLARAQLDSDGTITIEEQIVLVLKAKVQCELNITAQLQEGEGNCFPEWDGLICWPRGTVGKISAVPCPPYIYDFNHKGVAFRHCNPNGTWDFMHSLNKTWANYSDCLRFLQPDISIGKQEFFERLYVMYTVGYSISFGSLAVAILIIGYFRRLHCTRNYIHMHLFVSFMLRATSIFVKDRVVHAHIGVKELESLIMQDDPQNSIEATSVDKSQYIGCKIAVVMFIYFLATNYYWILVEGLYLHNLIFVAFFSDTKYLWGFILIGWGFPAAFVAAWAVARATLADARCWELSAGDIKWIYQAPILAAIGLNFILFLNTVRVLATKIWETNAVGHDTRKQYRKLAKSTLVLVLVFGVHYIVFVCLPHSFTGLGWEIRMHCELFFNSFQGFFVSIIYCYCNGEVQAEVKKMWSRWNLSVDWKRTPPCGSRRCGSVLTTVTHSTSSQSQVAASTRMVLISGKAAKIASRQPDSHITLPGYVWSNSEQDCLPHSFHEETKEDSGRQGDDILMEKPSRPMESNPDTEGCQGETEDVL

[5] = target: T1, GATA4/NKX2-5 (Rattus norvegicus); experiment: Inhibition of GATA4/NKX2-5 interaction in neonatal rat ventricular cardiomyocytes assessed as decrease in basal mRNA level of BNP at 10 uM after 24 hrs by real-time PCR analysis
How it was run: (§2)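 Neonatal rat ventricular myocytes (2–4-day-old Sprague-Dawley or Wistar), preplated, seeded on 6-well plates, moved to complete serum-free medium next day and cultured 24 h. Compounds (10–100 μM) added 1 h before 100 nM endothelin-1 or none; ANP and BNP mRNA quantified by RT-PCR at 24 h, normalized to 18S RNA, relative to vehicle; mean ± SD, n = 3–6.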

[6] = Drug metabolism in embryoid body differentiation medium assessed as formation of N-[4-(Ethylamino)phenyl]-5-methyl-3-phenylisoxazole-4-carboxamide at 3 to 5 uM measured after 10 days by HPLC/MS method; type: physicochemical; conditions: 240 h
How it was run: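 Mouse embryonic stem cells exposed 5 and 10 days to 3 or 5 μM, with DMSO and EB differentiation medium blanks. Medium extracted with chloroform; cells pelleted, saline-washed twice, sonicated in chloroform. UPLC-ESI(+)-QTOF/MS, BEH C18, 0.1% formic acid water/acetonitrile gradient 7–80% B over 5 min, 0.6 mL/min, 40 °C.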

[7] = Induction of necrosis in neonatal rat ventricular cardiomyocytes assessed as release of adenylate kinase at 50 uM measured after 24 hrs by bioluminescence assay; type: cell-based; conditions: cardiac muscle cell
How it was run: (§3)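 Neonatal rat cardiomyocytes treated 24 h at 50 μM; adenylate kinase released into medium measured by ToxiLight bioluminescence on a luminometer; relative to vehicle, mean ± SD, n = 3.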

[8] = target: Glycogen synthase kinase-3 beta (Homo sapiens) (UniProt P49841); experiment: Inhibition of human GSK3-beta at 30 uM
Sequence of Glycogen synthase kinase-3 beta (Homo sapiens) (P49841 whole entry, looked up): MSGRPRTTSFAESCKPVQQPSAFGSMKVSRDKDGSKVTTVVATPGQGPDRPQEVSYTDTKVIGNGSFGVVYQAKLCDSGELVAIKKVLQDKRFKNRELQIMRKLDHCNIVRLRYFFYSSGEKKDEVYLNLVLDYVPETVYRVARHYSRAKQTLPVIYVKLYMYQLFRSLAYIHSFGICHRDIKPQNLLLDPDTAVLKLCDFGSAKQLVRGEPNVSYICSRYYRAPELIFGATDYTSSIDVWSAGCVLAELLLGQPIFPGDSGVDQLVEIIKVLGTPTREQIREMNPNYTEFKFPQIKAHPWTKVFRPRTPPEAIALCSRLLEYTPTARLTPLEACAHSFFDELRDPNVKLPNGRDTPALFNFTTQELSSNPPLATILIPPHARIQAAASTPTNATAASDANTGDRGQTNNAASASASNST
How it was run: (§4)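 48-kinase profiling panel; compounds tested at 30 μM in duplicate.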

[9] = Induction of aggregation of compounds at 100 uM by nephalometric method
[10] = target: T1, GATA4/NKX2-5 (Rattus norvegicus); experiment: Inhibition of GATA4/NKX2-5 interaction in neonatal rat ventricular cardiomyocytes assessed as decrease in endothelin-1 induced mRNA level of BNP at 10 uM preincubated for 1 hr followed by endothelin-1 addition measured after 23 hrs by real-time PCR analysis; how it was run: as §2
[11] = target: Homeobox protein Nkx-2.5 (Mus musculus) (UniProt P42582); experiment: Inhibition of binding of mouse NKX2-5 to [32P]-double stranded oligonucleotide expressed in African green monkey COS-1 cells at 50 uM preincubated for 10 mins followed by [32P]-double stranded oligonucleotide addition measured after 20 mins by EMSA method; type: cell-based
Sequence of Homeobox protein Nkx-2.5 (Mus musculus) (P42582 whole entry): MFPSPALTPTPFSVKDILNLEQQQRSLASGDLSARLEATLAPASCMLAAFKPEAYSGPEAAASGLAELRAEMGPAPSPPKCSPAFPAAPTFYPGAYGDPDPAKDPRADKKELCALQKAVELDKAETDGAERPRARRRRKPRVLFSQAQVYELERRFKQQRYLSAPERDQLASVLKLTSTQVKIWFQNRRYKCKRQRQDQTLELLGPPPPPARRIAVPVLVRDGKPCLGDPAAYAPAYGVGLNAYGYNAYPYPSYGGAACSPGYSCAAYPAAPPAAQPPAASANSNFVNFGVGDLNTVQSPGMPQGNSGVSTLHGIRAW
How it was run: (§5)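 Nuclear extracts from COS-1 cells transfected with pMT2-GATA4 or pMT2-NKX2-5 (harvested 48 h) preincubated 10 min with 50 μM compound, then 20 min with 32P-labeled GATA4- or NKX2-5-site probe; native 5% PAGE, phosphorimager quantitation; antibody supershift controls; mean ± SD, n = 3–5.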

[12] = target: Transcription factor GATA-4 (Mus musculus) (UniProt Q08369); experiment: Inhibition of binding of mouse GATA4 to [32P]-double stranded oligonucleotide expressed in African green monkey COS-1 cells at 50 uM preincubated for 10 mins followed by [32P]-double stranded oligonucleotide addition measured after 20 mins by EMSA method; type: cell-based; how it was run: as §5
Sequence of Transcription factor GATA-4 (Mus musculus) (Q08369 whole entry): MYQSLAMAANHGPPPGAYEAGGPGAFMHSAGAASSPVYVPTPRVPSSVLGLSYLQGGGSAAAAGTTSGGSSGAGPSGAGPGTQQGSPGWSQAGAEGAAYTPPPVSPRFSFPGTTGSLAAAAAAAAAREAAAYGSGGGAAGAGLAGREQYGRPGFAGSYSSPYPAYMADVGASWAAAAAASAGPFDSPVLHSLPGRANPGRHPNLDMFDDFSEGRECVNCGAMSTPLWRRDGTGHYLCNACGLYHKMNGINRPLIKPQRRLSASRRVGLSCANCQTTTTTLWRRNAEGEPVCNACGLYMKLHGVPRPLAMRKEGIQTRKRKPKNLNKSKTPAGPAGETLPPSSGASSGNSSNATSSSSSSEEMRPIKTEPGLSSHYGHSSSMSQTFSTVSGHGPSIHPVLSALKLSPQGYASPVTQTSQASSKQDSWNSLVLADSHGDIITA

[13] = target: T1, GATA4/NKX2-5 (Rattus norvegicus); experiment: Inhibition of GATA4/NKX2-5 interaction in neonatal rat ventricular cardiomyocytes assessed as decrease in endothelin-1 induced mRNA level of ANP at 10 uM preincubated for 1 hr followed by endothelin-1 addition measured after 23 hrs by real-time PCR analysis; how it was run: as §2
[14] = target: Transcription factor GATA-4 (Mus musculus) (UniProt Q08369); experiment: Inhibition of mouse GATA4-driven transactivation of luciferase reporter construct containing BNP minimal promoter with tandem GATA-site on -90 bp expressed in African green monkey COS-1 cells after 30 hrs by luminometer; type: cell-based
How it was run: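 COS-1 cells co-transfected with firefly luciferase driven by BNP minimal or −90 bp BNP promoter, Renilla pRL-TKd238, and pMT2-GATA4 or empty pMT2. Compounds added 6 h post-transfection in 0.1% DMSO, refreshed with medium at 24 h; lysis at 30 h; dual-luciferase, firefly/Renilla normalized to vehicle; triplicate wells.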

[15] = Induction of necrosis in endothelin-1 induced neonatal rat ventricular cardiomyocytes assessed as release of adenylate kinase at 50 uM measured after 24 hrs by bioluminescence assay; type: cell-based; conditions: cardiac muscle cell; how it was run: as §3
[16] = target: T1, GATA4/NKX2-5 (Rattus norvegicus); experiment: Inhibition of GATA4/NKX2-5 interaction in neonatal rat ventricular cardiomyocytes assessed as decrease in basal mRNA level of ANP at 10 uM after 24 hrs by real-time PCR analysis; how it was run: as §2
[17] = target: Rho-associated protein kinase 1 (Homo sapiens) (UniProt Q13464); experiment: Inhibition of human ROCK1 at 30 uM; how it was run: as §4
Sequence of Rho-associated protein kinase 1 (Homo sapiens) (Q13464 2-1354 limits assumed): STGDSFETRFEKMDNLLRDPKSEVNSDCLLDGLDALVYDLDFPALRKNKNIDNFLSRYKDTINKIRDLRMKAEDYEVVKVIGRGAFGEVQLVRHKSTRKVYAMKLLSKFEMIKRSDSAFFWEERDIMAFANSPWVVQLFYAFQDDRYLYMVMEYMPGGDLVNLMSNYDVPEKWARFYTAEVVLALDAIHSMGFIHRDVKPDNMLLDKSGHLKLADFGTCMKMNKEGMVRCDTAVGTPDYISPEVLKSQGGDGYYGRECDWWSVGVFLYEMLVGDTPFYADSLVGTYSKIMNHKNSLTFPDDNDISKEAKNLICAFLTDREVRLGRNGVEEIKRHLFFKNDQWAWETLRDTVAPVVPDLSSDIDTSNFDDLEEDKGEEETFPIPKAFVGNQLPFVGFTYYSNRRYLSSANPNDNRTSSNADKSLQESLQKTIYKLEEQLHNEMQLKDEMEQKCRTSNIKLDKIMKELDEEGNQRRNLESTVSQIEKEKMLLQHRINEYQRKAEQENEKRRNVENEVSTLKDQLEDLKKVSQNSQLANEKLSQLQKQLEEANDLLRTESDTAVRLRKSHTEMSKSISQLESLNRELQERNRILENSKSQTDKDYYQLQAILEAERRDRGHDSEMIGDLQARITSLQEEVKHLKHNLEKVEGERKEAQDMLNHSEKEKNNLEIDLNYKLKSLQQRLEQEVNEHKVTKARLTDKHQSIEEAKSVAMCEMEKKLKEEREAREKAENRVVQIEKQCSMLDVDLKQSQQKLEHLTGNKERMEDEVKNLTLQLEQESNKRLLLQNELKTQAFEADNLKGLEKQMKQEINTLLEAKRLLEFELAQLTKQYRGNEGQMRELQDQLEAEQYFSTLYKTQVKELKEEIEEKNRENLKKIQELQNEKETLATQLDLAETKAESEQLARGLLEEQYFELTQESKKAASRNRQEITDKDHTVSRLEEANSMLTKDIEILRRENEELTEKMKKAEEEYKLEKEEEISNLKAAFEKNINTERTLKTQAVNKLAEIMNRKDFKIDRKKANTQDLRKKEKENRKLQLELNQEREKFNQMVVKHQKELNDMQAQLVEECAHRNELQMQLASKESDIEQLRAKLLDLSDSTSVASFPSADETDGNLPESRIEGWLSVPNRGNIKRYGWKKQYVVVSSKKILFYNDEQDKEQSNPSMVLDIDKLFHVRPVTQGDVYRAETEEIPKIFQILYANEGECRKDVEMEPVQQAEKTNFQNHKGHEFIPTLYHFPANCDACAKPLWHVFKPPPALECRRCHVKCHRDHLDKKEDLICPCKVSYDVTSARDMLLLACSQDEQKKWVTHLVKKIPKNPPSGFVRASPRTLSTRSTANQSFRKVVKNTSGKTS

[18] = target: Parathyroid hormone 2 receptor (Homo sapiens) (UniProt P49190); experiment: Agonist activity at human PTH2 receptor expressed in Chem-1 cells assessed as induction of calcium flux at 12.5 uM by fluorescence assay; type: functional, cell-based; how it was run: as §1
GATA4/NKX2-5 = GATA4/NKX2-5 (Mus musculus, UniProt P42582+Q08369); experiment: (§6) Inhibition of mouse GATA4/NKX2-5 transcriptional synergy expressed in African green monkey COS-1 cells measured after 30 hrs by dual luciferase reporter gene assay; type: cell-based
Sequence of GATA4/NKX2-5 (Q08369 whole entry): as the sequence (Q08369 whole entry) above
Sequence of GATA4/NKX2-5 (P42582 whole entry): as the sequence (P42582 whole entry) above
How it was run: (§7)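 COS-1 cells co-transfected (Fugene 6, DNA:reagent 1:3) with p3xNKE-luc, Renilla pRL-TKd238 control, and pMT2-GATA4, pMT2-NKX2-5, both, or empty pMT2; DNA balanced with pMT2. Compounds added 6 h post-transfection in 0.1% DMSO, medium renewed at 24 h, lysis at 30 h. Dual-luciferase read-out, firefly/Renilla normalized to vehicle; duplicate wells.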

[19] = target: GATA4/NKX2-5 (Mus musculus) (UniProt Q08369+P42582); experiment: as §6; type: cell-based; how it was run: as §7

Sequence of Growth hormone secretagogue receptor type 1 (Homo sapiens) (Q92847 whole entry): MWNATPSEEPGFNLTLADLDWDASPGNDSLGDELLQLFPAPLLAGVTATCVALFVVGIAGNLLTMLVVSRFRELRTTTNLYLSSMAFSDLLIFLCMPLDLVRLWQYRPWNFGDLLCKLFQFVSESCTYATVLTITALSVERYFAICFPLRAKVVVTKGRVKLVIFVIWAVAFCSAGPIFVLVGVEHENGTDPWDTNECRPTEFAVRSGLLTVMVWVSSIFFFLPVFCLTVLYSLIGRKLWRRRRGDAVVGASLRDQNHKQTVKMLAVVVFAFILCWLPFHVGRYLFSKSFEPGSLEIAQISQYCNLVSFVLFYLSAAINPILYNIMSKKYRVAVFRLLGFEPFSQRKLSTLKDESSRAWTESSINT

In the case of `CCN(CC)c1ccc(NC(=O)c2c(-c3ccccc3)noc2C)cc1`, the inhibition [1] is reported as 65.2%, the Stability [2] is reported as “Stable” and the inhibition [3] is reported as “Active”. For the same molecule, the inhibition [4] was 59.5%, the inhibition [5] was 75% and the Drug metabolism [6] was “Metabolite_Detected”. The Activity [7] was “Non-Toxic”, the inhibition [8] was “inactive” and the Activity [9] was “Active”. The inhibition [10] was 68%, the inhibition [11] was “inactive” and the inhibition [12] was “inactive”. For the same molecule, the inhibition [13] was 32%, the inhibition [14] was “Active” and the Activity [15] was “Non-Toxic”. For the same molecule, the inhibition [16] was 81%, the inhibition [17] was “inactive” and the Activity [18] was “inactive”. The IC50 (GATA4/NKX2-5) was 3 µM and the inhibition [19] was “Dose-dependent effect”.

Reference: ChEMBL document CHEMBL4028856, “Discovery of Small Molecules Targeting the Synergy of Cardiac Transcription Factors GATA4 and NKX2-5” (J Med Chem, 2017)
